Activity calls are given as the source filed them. The rule behind the calls is not given here.

The species named for assay [1] is Rattus norvegicus. The assay can be described thus: The compound was tested for effective dose ( ED 50) against stimulus generation with rats trained to discriminate (R) (-)-DOB from saline. It is filed as functional. The gist of the method: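 Male Sprague-Dawley rats (n = 6) on a two-lever operant task for sweetened milk, VI 15-s schedule. Trained to discriminate 0.2 mg/kg ip training drug from 1.0 mL/kg 0.9% saline, 15 min pre-session. Test doses were given ip in random order to groups of 3–6, with 15-min pretreatment and a 2.5-min extinction session. ED50 was calculated from dose-response data.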

For assay [2], the species on record is Rattus norvegicus. Briefly: The number of animals responding per number of animals receiving the drug(3/4) in the stimulus-generation studies was calculated at dose 0.3 mg / kg. It is filed as functional.
Assay [3] is filed under the species Rattus norvegicus. The assay can be described thus: The number of responses made on the (R)(-)-DOB appropriate level as a percent of total responses made during the 2.5 min extinction session in the stimulus-generation studies was calculated at dose 2.2 mg / kg. It is filed as functional. The method, boiled down: (§1)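 Male Sprague-Dawley rats (n = 6) were trained on a two-lever operant task for sweetened-milk reward to discriminate 0.2 mg/kg (R)-(-)-DOB-HCl ip from 1.0 mL/kg 0.9% saline, with a VI 15-s schedule and 15-min sessions. Test doses were given ip 15 min before a 2.5-min extinction session, in random order, to groups of 3-6 rats. Read-out was % drug-lever responses; fewer than five total responses counted as disrupted.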

The species entered for assay [4] is Rattus norvegicus. Briefly: The number of responses made on the (R)(-)-DOB appropriate level, generation studies was calculated at dose 2.0 mg / kg. It is filed as functional. The method, boiled down:
as §1

Assay [5] is filed under the species Rattus norvegicus. Briefly: The mean responses per minute during the 2.5 min extinction session in the stimulus-generation studies was calculated at dose 6.0 mg / kg. It is filed as functional. The method, boiled down:
(§2)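 Rats were trained on a two-lever drug-versus-saline discrimination (0.2 mg/kg ip training dose, VI 15-s, food reward). Challenge doses were given ip 15 min before a 2.5-min extinction test, in random order, to groups of 3–6 rats, with at least three training sessions between tests. Response rate is responses per minute over the extinction session.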

The species entered for assay [6] is Rattus norvegicus. The assay can be described thus: The number of responses made on the (R)(-)-DOB appropriate level, generation studies was calculated at dose 8.5 mg / kg; NR means not responding. It is filed as functional, organism-based. Also on record: dose 8.5 mg / kg. The gist of the method: as §1
For assay [7], the target named is T1, Serotonin 2 (5-HT2) receptor (Rattus norvegicus, UniProt P30994+P08909+P14842). The assay can be described thus: Affinity towards [3H]- ketanserin-labeled 5-hydroxytryptamine 2 receptor sites in rat cortical homogenates. The gist of the method: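 Label was 0.4 nM [3H]ketanserin, with 11 competitor concentrations run in triplicate and nonspecific binding defined by 1 μM cinanserin. Bound ligand was filtered onto glass fibre and counted by scintillation. IC50 came from nonlinear regression; Ki = IC50/(1+[D]/KD).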

Assay [8] is filed under the species Rattus norvegicus. The assay can be described thus: The number of animals responding per number of animals receiving the drug(3/5) in the stimulus-generation studies was calculated at dose 6.0 mg / kg. It is filed as functional. The gist of the method: (§3)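 Male Sprague-Dawley rats were trained to discriminate 0.2 mg/kg ip training drug from saline (two levers, VI 15-s, milk reward). Test doses were given ip 15 min pre-session in random order to groups of 3–6. In the 2.5-min extinction session, rats making fewer than five total responses were counted as disrupted. N is animals responding over animals dosed.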

For assay [9], the species on record is Rattus norvegicus. Briefly: The number of responses made on the (R)(-)-DOB appropriate level, generation studies was calculated at dose 7.8 mg / kg. It is filed as functional. The gist of the method:
as §1

For assay [10], the species on record is Rattus norvegicus. The assay can be described thus: The number of animals responding per number of animals receiving the drug(3/5) in the stimulus-generation studies was calculated at dose 7.8 mg / kg. It is filed as functional. The gist of the method: as §3
For assay [11], the species on record is Rattus norvegicus. Briefly: The mean responses per minute during the 2.5 min extinction session in the stimulus-generation studies was calculated at dose 2.2 mg / kg. It is filed as functional. The gist of the method: as §2
The target in assay [12] is T1, Serotonin 2 (5-HT2) receptor. Briefly: Affinity towards [3H]- DOB -labeled 5-hydroxytryptamine 2 receptor sites in rat cortical homogenates.
Assay [13] is filed under the species Rattus norvegicus. Briefly: The number of animals responding per number of animals receiving the drug(1/4) in the stimulus-generation studies was calculated at dose 8.5 mg / kg. It is filed as functional. The gist of the method: as §3
The test system of assay [14] is Rattus norvegicus. Briefly: The number of animals responding per number of animals receiving the drug in the stimulus-generation studies was calculated at dose 2.2 mg/kg. It is filed as functional. The method, boiled down: as §3
For assay [15], the species on record is Rattus norvegicus. The assay can be described thus: The number of animals responding per number of animals receiving the drug(3/5) in the stimulus-generation studies was calculated at dose 7.5 mg / kg. It is filed as functional. The gist of the method: as §3
The species named for assay [16] is Rattus norvegicus. Briefly: The mean responses per minute during the 2.5 min extinction session in the stimulus-generation studies was calculated at dose 4.0 mg / kg. It is filed as functional. The method, boiled down:
as §2

The species entered for assay [17] is Rattus norvegicus. The assay can be described thus: The number of responses made on the (R)(-)-DOB appropriate level, generation studies was calculated at dose 7.5 mg / kg. It is filed as functional. The gist of the method: as §1
Assay [18] is filed under the species Rattus norvegicus. The assay can be described thus: The mean responses per minute during the 2.5 min extinction session in the stimulus-generation studies was calculated at dose 2.0 mg / kg. It is filed as functional. The method, boiled down:
as §2

For assay [19], the species on record is Rattus norvegicus. Briefly: The number of responses made on the (R)(-)-DOB appropriate level, generation studies was calculated at dose 4.0 mg / kg. It is filed as functional. The gist of the method:
as §1

The species named for assay [20] is Rattus norvegicus. Briefly: The number of responses made on the (R)(-)-DOB appropriate level as a percent of total responses made during the 2.5 min extinction session in the stimulus-generation studies was calculated at dose 6.0 mg / kg. It is filed as functional. The method, boiled down:
as §1

Assay [21] is filed under the species Rattus norvegicus. Briefly: The mean responses per minute during the 2.5 min extinction session in the stimulus-generation studies was calculated at dose 7.8 mg / kg. It is filed as functional. The method, boiled down: as §2
For assay [22], the species on record is Rattus norvegicus. Briefly: The number of animals responding per number of animals receiving the drug(4/6) in the stimulus-generation studies was calculated at dose 4.0 mg / kg. It is filed as functional. The gist of the method: as §1
The species named for assay [23] is Rattus norvegicus. Briefly: The mean responses per minute during the 2.5 min extinction session in the stimulus-generation studies was calculated at dose 7.5 mg / kg. It is filed as functional. The gist of the method: as §2
Assay [24] is filed under the species Rattus norvegicus. The assay can be described thus: The mean responses per minute during the 2.5 min extinction session in the stimulus-generation studies was calculated at dose 0.7 mg / kg. It is filed as functional. The gist of the method: as §2
Assay [25] is filed under the species Rattus norvegicus. Briefly: The mean responses per minute during the 2.5 min extinction session in the stimulus-generation studies was calculated at dose 1.1 mg / kg. It is filed as functional. The method, boiled down: as §2
For assay [26], the species on record is Rattus norvegicus. The assay can be described thus: The number of animals responding per number of animals receiving the drug(4/4) in the stimulus-generation studies was calculated at dose 1.1 mg / kg. It is filed as functional. The gist of the method: as §3
For assay [27], the species on record is Rattus norvegicus. Briefly: The number of responses made on the (R)(-)-DOB appropriate level, generation studies was calculated at dose 0.4 mg / kg. It is filed as functional. The gist of the method:
as §1

The species entered for assay [28] is Rattus norvegicus. Briefly: The number of responses made on the (R)(-)-DOB appropriate level, generation studies was calculated at dose 0.7 mg / kg. It is filed as functional. The gist of the method:
as §1

The species named for assay [29] is Rattus norvegicus. Briefly: The number of responses made on the (R)(-)-DOB appropriate level, generation studies was calculated at dose 0.2 mg / kg. It is filed as functional. The method, boiled down:
as §1

For assay [30], the species on record is Rattus norvegicus. The assay can be described thus: The number of animals responding per number of animals receiving the drug(3/3) in the stimulus-generation studies was calculated at dose 0.2 mg / kg. It is filed as functional. The method, boiled down: as §3
Assay [31] is filed under the species Rattus norvegicus. Briefly: The number of animals responding per number of animals receiving the drug(3/3) in the stimulus-generation studies was calculated at dose 0.7 mg / kg. It is filed as functional. The method, boiled down:
as §3

Assay [32] is filed under the species Rattus norvegicus. The assay can be described thus: The number of animals responding per number of animals receiving the drug(3/4) in the stimulus-generation studies was calculated at dose 0.4 mg / kg. It is filed as functional. The gist of the method:
as §3

The species entered for assay [33] is Rattus norvegicus. The assay can be described thus: The mean responses per minute during the 2.5 min extinction session in the stimulus-generation studies was calculated at dose 0.4 mg / kg. It is filed as functional. The method, boiled down:
as §2

Assay [34] is filed under the species Rattus norvegicus. The assay can be described thus: The mean responses per minute during the 2.5 min extinction session in the stimulus-generation studies was calculated at dose 0.2 mg / kg. It is filed as functional. The gist of the method:
as §2

The species entered for assay [35] is Rattus norvegicus. The assay can be described thus: The number of responses made on the (R)(-)-DOB appropriate level, generation studies was calculated at dose 1.1 mg / kg. It is filed as functional. The method, boiled down:
as §1

The molecule `COc1cc(CC(C)N(C)C)c(OC)cc1Br` (stereo unspecified) came in with an ED50 in the assay listed under Rattus norvegicus [1] of 5.36 mg/kg. Also, the “No. of animals responding/animals receiving drug” value in the assay filed under Rattus norvegicus [2] is reported as 3; in the assay listed under Rattus norvegicus [8] it was 3; in the assay filed under Rattus norvegicus [10], 3; in the assay filed under Rattus norvegicus [13], 1; in the assay on Rattus norvegicus [14], 5; in the assay filed under Rattus norvegicus [15], 3. The “No. of animals responding/animals receiving drug” value in the assay filed under Rattus norvegicus [22] was 4. Moreover, the Responding in the assay filed under Rattus norvegicus [3] was 6%; in the assay filed under Rattus norvegicus [4], 23%; in the assay filed under Rattus norvegicus [9], 86%; in the assay filed under Rattus norvegicus [17] it was 64%; in the assay filed under Rattus norvegicus [19], 29%; in the assay filed under Rattus norvegicus [20] it was 38%. Further, the Response rate in the assay listed under Rattus norvegicus [5] was 8.1; in the assay listed under Rattus norvegicus [11] it was 14.8; in the assay listed under Rattus norvegicus [16] it was 10.1; in the assay listed under Rattus norvegicus [18], 14.6; in the assay listed under Rattus norvegicus [21], 4.5; in the assay listed under Rattus norvegicus [23], 6.8. Also, in the assay filed under Rattus norvegicus [6], the Responding entry was “inactive”. Besides, the Ki amounted to 380 nM in assay [7] and 94 nM in assay [12].

On to `COc1cc(C[C@H](C)N)c(OC)cc1Br`, for which, in the assay listed under Rattus norvegicus [1], it took a dose of 0.56 mg/kg to reach the 50% effect level (ED50). In addition, the Response rate in the assay filed under Rattus norvegicus [24] is 10.8; in the assay listed under Rattus norvegicus [25], 10.8; in the assay listed under Rattus norvegicus [33] it was 10.5; in the assay filed under Rattus norvegicus [34], 12. Besides, the “No. of animals responding/animals receiving drug” value in the assay filed under Rattus norvegicus [26] is recorded as 4; in the assay listed under Rattus norvegicus [30], 3; in the assay listed under Rattus norvegicus [31], 3; in the assay listed under Rattus norvegicus [32], 3. Also, the Responding was 48% in the assay listed under Rattus norvegicus [27], 63% in the assay filed under Rattus norvegicus [28], 3% in the assay filed under Rattus norvegicus [29] and 82% in the assay listed under Rattus norvegicus [35].

(Values after ChEMBL document CHEMBL1123747, “N-methyl derivatives of the 5-HT2 agonist 1-(4-bromo-2,5-dimethoxyphenyl)-2-aminopropane” (J Med Chem, 1987).)
